A short description of series [1]: Distribution coefficient, log D of the compound. The class given is physicochemical. To be noted: octanol/water.
For a further series, the species on record is Homo sapiens. The series can be described thus: Selectivity for human recombinant adrenergic beta2 receptor over human recombinant adrenergic beta-1 receptor. A digest of the protocol:
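Cell-based functional agonist assay using recombinant human β2 receptor expressed in CHO cells, compared against human β1 receptor.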

A short description of series [2]: Metabolic stability in human liver microsomes. To be noted: read-out: Stability. The class given is ADME, Microsome. In general terms: Liver microsomes are a subcellular fraction often used to study metabolism.
A short description of series [3]: Clearance in iv dosed rat. The class given is ADME, organism-based. Particulars: in vivo. A digest of the protocol:
(§1)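 Rats were given the compound intravenously, and volume of distribution, clearance and half life were determined from that dosing.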

A short description of series [4]: Volume of distribution in iv dosed rat. It counts as ADME, organism-based. To be noted: in vivo. In outline:
as §1

Series [5] is described as follows: Half life in iv dosed rat. Particulars: in vivo. The class given is ADME, organism-based. A digest of the protocol:
as §1

The nature of series [6]: Oral bioavailability in rat. Particulars: in vivo. It counts as ADME, organism-based. In outline:
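Rats received the compound orally and intravenously in a crossover study.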

By logD is commonly meant the decadic logarithm of the distribution of all forms, ionised or not, between an organic phase and buffer at a given pH. A lower logD goes with a more hydrophilic compound. In series [1], `C[C@H](Cc1cccc(CC(=O)NCC23CC4CC(CC(C4)C2)C3)c1)NC[C@H](O)c1ccc(O)c(CO)c1` showed a pH-dependent lipophilicity (logD) of 2.5. In the series filed under Homo sapiens, the Selectivity ratio stood at 547. In addition, the half-life in series [2] amounted to 2 min.

`C[C@H](Cc1cccc(CC(=O)NCC2CCCCCC2)c1)NC[C@H](O)c1ccc(O)c(CO)c1`: in series [1], the logD came to 2. Further, in the series filed under Homo sapiens, the Selectivity ratio was 1890.

In series [1], `C[C@H](Cc1cccc(CC(=O)NC2C3CC4CC(C3)CC2C4)c1)NC[C@H](O)c1ccc(O)c(CO)c1` (stereo partly drawn) registered a logD of 2.1. Moreover, the Selectivity ratio in the series listed under Homo sapiens worked out at 451. Also, the half-life in series [2] was found to be 2 min.

As to `C[C@H](Cc1cccc(CC(=O)NCc2ccc(Cl)c(Cl)c2)c1)NC[C@H](O)c1ccc(O)c(CO)c1`, the Selectivity ratio in the series filed under Homo sapiens came to 6340. For the same compound, in series [2], the half-life was 4 min.

Regarding `C[C@H](Cc1cccc(CC(=O)NC2CCCCCCC2)c1)NC[C@H](O)c1ccc(O)c(CO)c1`, in series [1], the pH-dependent lipophilicity (logD) came out at 1.9. The Selectivity ratio in the series listed under Homo sapiens amounted to 192. Besides, the half-life in series [2] stood at 2 min.

Usually clearance stands for the volume of plasma or blood freed of the substance per unit of time. Read a low clearance as a low capacity for elimination. Broadly, the Vd is a proportionality between amount in the body and measured concentration, not a real space. The low end stands for little distribution into tissue, the high end for wide distribution into tissue. As a reminder, the bioavailability is the share of a dose that reaches the circulation, judged against a reference dose that is usually intravenous. A high value points to much systemic uptake. With `C[C@H](Cc1cccc(CC(=O)NC23CC4CC(CC(C4)C2)C3)c1)NC[C@H](O)c1ccc(O)c(CO)c1`, the logD in series [1] came out at 2.1. This compound also had a clearance in series [3] of 103 mL/min/kg. Further, the Selectivity ratio in the series filed under Homo sapiens is 2210. Further, the Vd in series [4] was 14 L/kg. Also, the half-life in series [5] was 96 min; in series [2], 2 min. In series [6], this compound showed a bioavailability of under 5%.

For the compound `C[C@H](Cc1cccc(CC(=O)NCC2CCCCC2)c1)NC[C@H](O)c1ccc(O)c(CO)c1`, in series [1], the logD was 1.5. The Selectivity ratio in the series filed under Homo sapiens was determined as 6790. Moreover, the half-life in series [2] was determined as 3 min.
